Assay results taken from ChEMBL document CHEMBL1152935, “Synthesis and structure-activity relationships of radicicol derivatives and WNT-5A expression inhibitory activity” (Bioorg Med Chem, 2009).
pIC50: −log10 of the molar value.

Tests used:
[1] = Inhibition of WNT5A mRNA expression in human dermal papilla cells after 24 hrs by quantigene assay; assay type: functional, cell-based
How it was run: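 Human dermal papilla cells (gift, fifth subculture) in MEM with 12% FBS, seeded at 1 × 10⁴ cells/well, cultured overnight, then exposed 24 h to compounds or no-compound medium. WNT-5A mRNA quantified by branched-DNA QuantiGene: lysates on capture plate, WNT-5A probes 53 °C 20 h, amplifier then alkaline phosphatase probe each 46 °C 1 h, Lumi-Phos Plus 46 °C 30 min, luminescence read. IC50 reported.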

[2] = Cytotoxicity against human dermal papilla cells by Alamar blue assay; assay type: cell-based; conditions: read-out: TC50 (the source's name)
How it was run: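 Dermal papilla cells seeded at 5 × 10³ cells/well, grown 16 h in MEM with 12% FBS, then given medium with or without test compounds for 24 h. Medium swapped for one containing 10% Alamar Blue and cells cultured 4 h more; fluorescence read at Ex 544 nm/Em 590 nm. TC50 reported.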

[3] = Inhibition of HSP90

Compound | pIC50 ([1]; Homo sapiens, 24 h) | CC50 [2] | pIC50 [1] | pIC50 [3]
C[C@@H]1C[C@H]2O[C@@H]2CCCC[C@H](O)Cc2c(Cl)c(O)cc(O)c2C(=O)O1 | 5.23 | > 100 µM |  | 
C[C@@H]1C[C@H]2O[C@@H]2CC/C=C/[C@@H](O)Cc2c(Cl)c(O)cc(O)c2C(=O)O1 | < 4.00 | > 100 µM |  | 
C[C@@H]1C[C@H]2O[C@@H]2C/C=C/C[C@@H](O)Cc2c(Cl)c(O)cc(O)c2C(=O)O1 | < 4.30 |  |  | 
C[C@@H]1C[C@H]2O[C@@H]2CC/C=C/[C@H](O)Cc2c(Cl)c(O)cc(O)c2C(=O)O1 | 5.72 | > 100 µM |  | 
C[C@@H]1C[C@H]2O[C@@H]2CCCC[C@@H](O)Cc2c(Cl)c(O)cc(O)c2C(=O)O1 | < 4.00 | > 100 µM |  | 
C[C@@H]1C[C@H]2O[C@@H]2C/C=C/C[C@H](O)Cc2c(Cl)c(O)cc(O)c2C(=O)O1 | < 4.30 |  |  | 
C[C@@H]1C/C=C/CC/C=C/[C@H](O)Cc2cc(O)cc(O)c2C(=O)O1 | < 4.30 |  |  | 
CC(=O)S[C@@H]1/C=C\CC(=O)Cc2c(Cl)c(O)cc(O)c2C(=O)O[C@H](C)C[C@H]2O[C@@H]21 | 6.30 | > 100 µM |  | 
COc1cc(O)c2c(c1Cl)C[C@@H](O)/C=C/CC[C@H]1O[C@@H]1C[C@@H](C)OC2=O | < 4.00 |  |  | 
C[C@@H]1C[C@H]2O[C@@H]2/C=C\C=C\[C@H](O)Cc2c(Cl)c(O)cc(O)c2C(=O)O1 | 5.68 | > 100 µM |  | 
C[C@@H]1C[C@@H](O)CC/C=C/CC(=O)Cc2c(Cl)c(O)cc(O)c2C(=O)O1 | < 4.30 |  |  | 
C[C@@H]1C[C@@H](O)CCCCCC(=O)Cc2c(Cl)c(O)cc(O)c2C(=O)O1 | < 4.30 |  |  | 
C[C@@H]1CC(O)C2C=CC(CC(=O)Cc3c(Cl)c(O)cc(O)c3C(=O)O1)O2 (stereo partly drawn) | < 4.30 |  |  | 
C[C@@H]1C[C@H]2O[C@@H]2C/C=C/CC(=O)Cc2c(Cl)c(O)cc(O)c2C(=O)O1 | 5.11 | > 100 µM |  | 
CO/N=C1/C=C/C=C\[C@H]2O[C@@H]2C[C@@H](C)OC(=O)c2c(O)cc(O)c(Cl)c2C1 | 5.91 | > 100 µM |  | 
C[C@@H]1C[C@H]2O[C@@H]2CC/C=C/[C@H](O)Cc2cc(O)cc(O)c2C(=O)O1 | 4.88 | > 100 µM |  | 
C[C@@H]1C[C@H]2O[C@@H]2C(Sc2ccccc2)/C=C\CC(=O)Cc2c(Cl)c(O)cc(O)c2C(=O)O1 (stereo partly drawn) | 6.57 | > 50 µM |  | 
COc1cc(OC)c2c(c1Cl)C[C@@H](O)/C=C/CC[C@H]1O[C@@H]1C[C@@H](C)OC2=O | < 4.00 |  |  | 
CC(=O)Oc1cc(OC(C)=O)c2c(c1Cl)CC(OC(C)=O)/C=C/CC[C@H]1O[C@@H]1C[C@@H](C)OC2=O (stereo partly drawn) | < 4.00 |  |  | 
C[C@@H]1C[C@H]2O[C@@H]2[C@H](Sc2ccccc2)CCCC(=O)Cc2c(Cl)c(O)cc(O)c2C(=O)O1 | < 4.30 | > 50 µM |  | 
C[C@@H]1CCCCCCCC(=O)Cc2cc(O)cc(O)c2C(=O)O1 | < 4.30 |  |  | 

Compound | pIC50 ([1]; Homo sapiens, 24 h) | CC50 [2] | pIC50 [1] | pIC50 [3]
C[C@@H]1C[C@@H](O)[C@@H](O)/C=C\C=C\C(=O)Cc2c(Cl)c(O)cc(O)c2C(=O)O1 | < 4.30 |  |  | 
C[C@@H]1C[C@H]2O[C@@H]2\C=C/C=C/C(=N\OCc2ccccc2)Cc2c(Cl)c(O)cc(O)c2C(=O)O1 | 6.29 | 65.6 µM |  | 
C[C@@H]1C/C=C/CC/C=C/[C@@H](O)Cc2cc(O)cc(O)c2C(=O)O1 | < 4.30 |  |  | 
CO\N=C1/C=C/C=C\[C@H]2O[C@@H]2C[C@@H](C)OC(=O)c2c(O)cc(O)c(Cl)c2C1 | 6.82 | > 100 µM |  | 
C[C@@H]1C[C@H]2S[C@@H]2/C=C\C=C\C(=O)Cc2c(Cl)c(O)cc(O)c2C(=O)O1 | 5.04 | 28.2 µM |  | 
C[C@@H]1C[C@H]2O[C@@H]2\C=C/C=C/C(=N/OCc2ccccc2)Cc2c(Cl)c(O)cc(O)c2C(=O)O1 | 7.22 | 42.1 µM |  | 
C[C@@H]1C[C@@H](O)C/C=C\CCC(=O)Cc2c(Cl)c(O)cc(O)c2C(=O)O1 | < 4.30 |  |  | 
C[C@@H]1C[C@H]2OC(=O)O[C@H]2/C=C\C=C\C(=O)Cc2c(Cl)c(O)cc(O)c2C(=O)O1 | 4.80 | 28.1 µM |  | 
CC(=O)S[C@@H]1/C=C/CC(=O)Cc2c(Cl)c(O)cc(O)c2C(=O)O[C@H](C)C[C@H]2O[C@@H]21 | 5.63 | > 100 µM |  | 
C[C@@H]1C[C@@H](O)[C@H](Cl)/C=C\C=C\C(=O)Cc2c(Cl)c(O)cc(O)c2C(=O)O1 |  |  | < 4.30 | 
C[C@@H]1C[C@H]2O[C@@H]2\C=C/C=C/C(=N\O)Cc2c(Cl)c(O)cc(O)c2C(=O)O1 | 6.59 | 89.5 µM |  | 
C[C@@H]1C[C@@H](O)C(Cl)/C=C\C=C\C(=O)Cc2c(Cl)c(O)cc(O)c2C(=O)O1 (single isomer, unassigned) |  | 42 µM | 4.88 | 
COc1cc(OC)c2c(c1Cl)CC(=O)/C=C/C=C\[C@H]1O[C@@H]1C[C@@H](C)OC2=O [DIMETHYL RADICICOL] | 5.42 | 8.4 µM |  | 
C[C@@H]1C[C@H]2O[C@@H]2CC/C=C/C(=O)Cc2cc(O)cc(O)c2C(=O)O1 [MONOCILLIN III] | 5.03 | 28.9 µM |  | 
C[C@@H]1C[C@H]2O[C@@H]2/C=C\C=C\C(=O)Cc2cc(O)cc(O)c2C(=O)O1 [MONOCILLIN I] | 5.71 | 2.9 µM |  | 
C[C@H]1C[C@H]2O[C@@H]2CC/C=C/C(=O)Cc2c(Cl)c(O)cc(O)c2C(=O)O1 [POCHONIN A] | 5.58 | 57.3 µM |  | 7.05
CC(=O)Oc1cc(OC(C)=O)c2c(c1Cl)CC(=O)/C=C/C=C\[C@H]1O[C@@H]1C[C@@H](C)OC2=O [RADICICOL DIACETATE] | 6.52 | 29.1 µM |  | 
C[C@@H]1C[C@H]2O[C@@H]2/C=C\C=C\C(=O)Cc2c(Cl)c(O)cc(O)c2C(=O)O1 [RADICICOL] | 6.72 | 15.3 µM |  | 
C[C@@H]1C[C@H]2O[C@@H]2CCCCC(=O)Cc2cc(O)cc(O)c2C(=O)O1 [TETRAHYDROMONOCILLIN I] | 4.83 |  |  | 
C[C@@H]1C[C@H]2O[C@@H]2CCCCC(=O)Cc2c(Cl)c(O)cc(O)c2C(=O)O1 [TETRAHYDRORADICICOL] | 5.65 | > 100 µM |  | 
